Measured values taken from ChEMBL document CHEMBL4689842, “EUbOPEN Chemogenomics Library wave 1” (2021).
“And” between values parts separate entries of the source, which are not always exact repeats. Identical values can stand only once.

Tested on: U2OS
Experiment: Multiplex assay against U2OS
Type: toxicity, cell-based
Conditions: human
Procedure, shortened: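 At seeding, live cells were stained with Hoechst33342, BioTracker Green Microtubule Cytoskeleton Dye, MitoTracker Red and Annexin V Alexa Fluor 680. After compound addition they were imaged on a CQ1 microscope at 37°C and 5% CO2, and CellPathfinder machine-learning gating sorted them into Hoechst high-intensity objects or normal cells, with normal cells further split into healthy, pyknosed or fragmented nuclei and pyknosed cells into mitotic or apoptotic. Tubulin, mitochondrial-mass and membrane-permeability phenotypes are given as per cents of cells with healthy nuclei.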

[1] = 12 h, 1 µM, compound concentration 1 uM, replicate 1
[2] = 12 h, 1 µM, compound concentration 1 uM, replicate 2
[3] = 12 h, 10 µM, compound concentration 10 uM, replicate 1
[4] = 12 h, 10 µM, compound concentration 10 uM, replicate 2
[5] = 24 h, 1 µM, compound concentration 1 uM, replicate 1
[6] = 24 h, 1 µM, compound concentration 1 uM, replicate 2
[7] = 24 h, 10 µM, compound concentration 10 uM, replicate 1
[8] = 24 h, 10 µM, compound concentration 10 uM, replicate 2

CCOc1ccn(-c2ccc(F)cc2)c(=O)c1C(=O)Nc1ccc(Oc2ccnc(N)c2Cl)c(F)c1 [BMS-777607]
Population Apoptotic (%) [1]: 41%
Population Healthy Nuclei (%) [1]: 88%
Population Hoechst High Intensity Objects (%) [1]: 4%
Population Membrane Permeable-Phenotype (%) [1]: 35%
Population Mitochondria Different-Phenotype (%) [1]: 11%
Population Mitotic Cells (%) [1]: 58%
Population Normal (%) [1]: 95%
Population Pyknosed Nuclei (%) [1]: 6%
Total Cell Count [1]: 190
Population Apoptotic (%) [2]: 28%
Population Fragmented Nuclei (%) [2]: 4%
Population Healthy Nuclei (%) [2]: 86%
Population Hoechst High Intensity Objects (%) [2]: 13%
Population Membrane Permeable-Phenotype (%) [2]: 40%
Population Mitochondria Different-Phenotype (%) [2]: 31%
Population Mitotic Cells (%) [2]: 71%
Population Normal (%) [2]: 86%
Population Pyknosed Nuclei (%) [2]: 8%
Population Tubulin-Different-Phenotype (%) [2]: 18%
Total Cell Count [2]: 94
Population Apoptotic (%) [3]: 66%
Population Fragmented Nuclei (%) [3]: 2%
Population Healthy Nuclei (%) [3]: 91%
Population Hoechst High Intensity Objects (%) [3]: 1%
Population Membrane Permeable-Phenotype (%) [3]: 5%
Population Mitochondria Different-Phenotype (%) [3]: 33%
Population Mitotic Cells (%) [3]: 33%
Population Normal (%) [3]: 98%
Population Pyknosed Nuclei (%) [3]: 6%
Population Tubulin-Different-Phenotype (%) [3]: 29%
Total Cell Count [3]: 193
Population Apoptotic (%) [4]: 0%
Population Fragmented Nuclei (%) [4]: 6%
Population Healthy Nuclei (%) [4]: 89%
Population Hoechst High Intensity Objects (%) [4]: 16%
Population Mitochondria Different-Phenotype (%) [4]: 30%
Population Mitotic Cells (%) [4]: 100%
Population Normal (%) [4]: 83%
Population Pyknosed Nuclei (%) [4]: 4%
Population Tubulin-Different-Phenotype (%) [4]: 37%
Total Cell Count [4]: 118
Population Apoptotic (%) [5]: 57%
Population Fragmented Nuclei (%) [5]: 7%
Population Healthy Nuclei (%) [5]: 85%
Population Hoechst High Intensity Objects (%) [5]: 3%
Population Membrane Permeable-Phenotype (%) [5]: 37%
Population Mitochondria Different-Phenotype (%) [5]: 23%
Population Mitotic Cells (%) [5]: 42%
Population Normal (%) [5]: 96%
Population Pyknosed Nuclei (%) [5]: 7%
Population Tubulin-Different-Phenotype (%) [5]: 16%
Total Cell Count [5]: 196
Population Apoptotic (%) [6]: 36%
Population Fragmented Nuclei (%) [6]: 6%
Population Healthy Nuclei (%) [6]: 81%
Population Hoechst High Intensity Objects (%) [6]: 10%
Population Membrane Permeable-Phenotype (%) [6]: 28%
Population Mitochondria Different-Phenotype (%) [6]: 35%
Population Mitotic Cells (%) [6]: 63%
Population Normal (%) [6]: 89%
Population Pyknosed Nuclei (%) [6]: 12%
Population Tubulin-Different-Phenotype (%) [6]: 20%
Total Cell Count [6]: 101
Population Apoptotic (%) [7]: 26%
Population Fragmented Nuclei (%) [7]: 3%
Population Healthy Nuclei (%) [7]: 91%
Population Hoechst High Intensity Objects (%) [7]: 1%
Population Membrane Permeable-Phenotype (%) [7]: 5%
Population Mitochondria Different-Phenotype (%) [7]: 27%
Population Mitotic Cells (%) [7]: 73%
Population Normal (%) [7]: 98%
Population Pyknosed Nuclei (%) [7]: 5%
Population Tubulin-Different-Phenotype (%) [7]: 30%
Total Cell Count [7]: 263
Population Apoptotic (%) [8]: 12%
Population Fragmented Nuclei (%) [8]: 2%
Population Healthy Nuclei (%) [8]: 90%
Population Hoechst High Intensity Objects (%) [8]: 8%
Population Membrane Permeable-Phenotype (%) [8]: 8%
Population Mitochondria Different-Phenotype (%) [8]: 34%
Population Mitotic Cells (%) [8]: 87%
Population Normal (%) [8]: 91%
Population Pyknosed Nuclei (%) [8]: 6%
Population Tubulin-Different-Phenotype (%) [8]: 36%
Total Cell Count [8]: 133

CC[C@@]1(O)C(=O)OCc2c1cc1n(c2=O)Cc2cc3ccccc3nc2-1 [CAMPTOTHECIN]
Population Healthy Nuclei (%) [1]: 34% and 42% and 78%
Population Membrane Permeable-Phenotype (%) [1]: 11% and 13% and 14%
Population Mitochondria Different-Phenotype (%) [1]: 25% and 31% and 35%
Population Normal (%) [1]: 48% and 90%
Population Pyknosed Nuclei (%) [1]: 13% and 7%
Population Tubulin-Different-Phenotype (%) [1]: 20% and 33%
Population Apoptotic (%) [2]: 22% and 36% and 16%
Population Fragmented Nuclei (%) [2]: 62% and 59% and 26%
Population Healthy Nuclei (%) [2]: 25% and 24% and 65%
Population Hoechst High Intensity Objects (%) [2]: 62% and 50% and 28%
Population Membrane Permeable-Phenotype (%) [2]: 10% and 9%
Population Mitochondria Different-Phenotype (%) [2]: 45% and 38% and 22%
Population Mitotic Cells (%) [2]: 77% and 64% and 83%
Population Normal (%) [2]: 37% and 49% and 71%
Population Pyknosed Nuclei (%) [2]: 12% and 15%
Population Apoptotic (%) [3]: 47%
Population Fragmented Nuclei (%) [3]: 13%
Population Healthy Nuclei (%) [3]: 74%
Population Hoechst High Intensity Objects (%) [3]: 6%
Population Membrane Permeable-Phenotype (%) [3]: 16%
Population Mitochondria Different-Phenotype (%) [3]: 24%
Population Mitotic Cells (%) [3]: 52%
Population Normal (%) [3]: 93%
Population Pyknosed Nuclei (%) [3]: 11%
Population Tubulin-Different-Phenotype (%) [3]: 31%
Total Cell Count [3]: 161
Population Apoptotic (%) [4]: 18%
Population Fragmented Nuclei (%) [4]: 20%
Population Healthy Nuclei (%) [4]: 68%
Population Hoechst High Intensity Objects (%) [4]: 19%
Population Membrane Permeable-Phenotype (%) [4]: 13%
Population Mitochondria Different-Phenotype (%) [4]: 32%
Population Mitotic Cells (%) [4]: 81%
Population Normal (%) [4]: 80%
Population Pyknosed Nuclei (%) [4]: 10%
Population Tubulin-Different-Phenotype (%) [4]: 38%
Total Cell Count [4]: 131
Population Apoptotic (%) [5]: 63% and 75% and 77%
Population Healthy Nuclei (%) [5]: 26% and 28% and 72%
Population Membrane Permeable-Phenotype (%) [5]: 36% and 32% and 15%
Population Mitochondria Different-Phenotype (%) [5]: 58% and 57% and 35%
Population Mitotic Cells (%) [5]: 36% and 24% and 22%
Population Normal (%) [5]: 43% and 46% and 91%
Population Pyknosed Nuclei (%) [5]: 15% and 18%
Population Tubulin-Different-Phenotype (%) [5]: 38% and 42% and 40%
Population Apoptotic (%) [6]: 54% and 62% and 80%
Population Fragmented Nuclei (%) [6]: 63% and 22%
Population Hoechst High Intensity Objects (%) [6]: 59% and 27%
Population Mitochondria Different-Phenotype (%) [6]: 54% and 50% and 33%
Population Mitotic Cells (%) [6]: 45% and 37% and 20%
Population Normal (%) [6]: 40% and 72%
Population Pyknosed Nuclei (%) [6]: 21% and 11%
Population Apoptotic (%) [7]: 80%
Population Fragmented Nuclei (%) [7]: 21%
Population Healthy Nuclei (%) [7]: 65%
Population Hoechst High Intensity Objects (%) [7]: 5%
Population Membrane Permeable-Phenotype (%) [7]: 14%
Population Mitochondria Different-Phenotype (%) [7]: 41%
Population Mitotic Cells (%) [7]: 20%
Population Normal (%) [7]: 94%
Population Pyknosed Nuclei (%) [7]: 13%
Population Tubulin-Different-Phenotype (%) [7]: 37%
Total Cell Count [7]: 157
Population Apoptotic (%) [8]: 90%
Population Fragmented Nuclei (%) [8]: 25%
Population Healthy Nuclei (%) [8]: 64%
Population Hoechst High Intensity Objects (%) [8]: 10%
Population Membrane Permeable-Phenotype (%) [8]: 17%
Population Mitochondria Different-Phenotype (%) [8]: 35%
Population Mitotic Cells (%) [8]: 9%
Population Normal (%) [8]: 89%
Population Pyknosed Nuclei (%) [8]: 11%
Population Tubulin-Different-Phenotype (%) [8]: 42%
Total Cell Count [8]: 112
